Measured values reported in the M2OR odorant receptor database.

The compounds below were run against T1, OR5K1 (Homo sapiens) (UniProt Q8NHB7). Details: stereoisomer not certain.
T1 sequence (whole entry): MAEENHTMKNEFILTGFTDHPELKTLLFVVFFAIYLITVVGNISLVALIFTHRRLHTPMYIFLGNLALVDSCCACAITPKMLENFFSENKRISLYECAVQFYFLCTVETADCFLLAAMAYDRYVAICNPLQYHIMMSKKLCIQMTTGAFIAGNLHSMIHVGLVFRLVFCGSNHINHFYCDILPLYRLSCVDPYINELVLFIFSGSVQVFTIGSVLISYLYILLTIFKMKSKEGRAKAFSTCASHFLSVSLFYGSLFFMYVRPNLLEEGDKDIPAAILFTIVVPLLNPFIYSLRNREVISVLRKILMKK
Summary of the method: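 Assay methods differ from source to source, frequently being transient luciferase assays in mammalian cell lines. For each receptor–molecule pair, the label responsive (active) applies when the original authors judged the measured signal statistically different from baseline, and non-responsive (inactive) applies otherwise.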

SMILES | odorant receptor agonist call
Cc1occc1S | inactive
CCOC(=O)CCSC | inactive
CSC | inactive
CC(C)CC=O | inactive
CCCCC(CC)CCC(=O)O (centres undefined) | inactive
C=C(C)C1CC=C(C)CC1 (centres undefined) | inactive
CCC(=O)C(C)=O | inactive
CCCC(=O)OC | inactive
CCCCCC(C)O (centres undefined) | inactive
COCCC(C)(C)S | inactive
CC(C)CCO | inactive
CCC=O | inactive
CCCC1CCCC(=O)O1 (centres undefined) | inactive
Cc1c[nH]c2ccccc12 | inactive
CC(=O)C(C)O (centres undefined) | inactive
COc1cccc(OC)c1O | inactive
C=CC(=O)CC=CCC | inactive
CCC=CCCOC(C)=O | inactive
SCCc1ccccc1 | inactive
CC(C)CCCCCCCCCCC=O | inactive

SMILES | odorant receptor agonist call
CCCC(S)CCO (centres undefined) | inactive
CCC(=O)C1=NCCC1 | inactive
CCCCCCC=CC=O | inactive
C=CCSC | inactive
CCC=CCCC=CCO | inactive
CCO | inactive
CC(=O)c1ccc(C)cc1 | inactive
CCC(=O)C(C)S (centres undefined) | inactive
CCCSSSCCC | inactive
C=CC(=O)CC | inactive
COC(=O)C(C)C | inactive
CCCCCCCC1CCCC(=O)O1 (centres undefined) | inactive
COc1ccc2ccc(=O)oc2c1 | inactive
CC1=CCC(C(C)(C)S)CC1 (centres undefined) | inactive
CC(=O)O | inactive
CCOC(=O)CC(C)C | inactive
CCCCC(C)CCC(=O)O (centres undefined) | inactive
C=CC(O)CCCCC (centres undefined) | inactive
CC=Cc1ccc(OC)cc1 | inactive
